Experimental data published in ChEMBL document CHEMBL3734668, “Evaluation of small molecule SecA inhibitors against methicillin-resistant Staphylococcus aureus” (Bioorg Med Chem, 2015).
Values after ≈ are worked out from the molar mass of the structure shown. Active and inactive are the calls of the source. The rule behind the calls is not given here.

Key:
Staphylococcus aureus [1] = experiment: Potency index, ratio of MIC for rifampicin to MIC for test compound against Methicillin resistant Staphylococcus aureus; assay type: functional
Staphylococcus aureus [2] = experiment: Potency index, ratio of MIC for tetracycline to MIC for test compound against Methicillin resistant Staphylococcus aureus; assay type: functional
[3] = molecular target: T1, Protein translocase subunit SecA 1 (Staphylococcus aureus (strain NCTC 8325)) (UniProt O06446); experiment: Inhibition of Staphylococcus aureus SecA1 assessed as reduction in secretion of TSST-1 at 10 uM by Western blot analysis
T1 sequence (whole entry): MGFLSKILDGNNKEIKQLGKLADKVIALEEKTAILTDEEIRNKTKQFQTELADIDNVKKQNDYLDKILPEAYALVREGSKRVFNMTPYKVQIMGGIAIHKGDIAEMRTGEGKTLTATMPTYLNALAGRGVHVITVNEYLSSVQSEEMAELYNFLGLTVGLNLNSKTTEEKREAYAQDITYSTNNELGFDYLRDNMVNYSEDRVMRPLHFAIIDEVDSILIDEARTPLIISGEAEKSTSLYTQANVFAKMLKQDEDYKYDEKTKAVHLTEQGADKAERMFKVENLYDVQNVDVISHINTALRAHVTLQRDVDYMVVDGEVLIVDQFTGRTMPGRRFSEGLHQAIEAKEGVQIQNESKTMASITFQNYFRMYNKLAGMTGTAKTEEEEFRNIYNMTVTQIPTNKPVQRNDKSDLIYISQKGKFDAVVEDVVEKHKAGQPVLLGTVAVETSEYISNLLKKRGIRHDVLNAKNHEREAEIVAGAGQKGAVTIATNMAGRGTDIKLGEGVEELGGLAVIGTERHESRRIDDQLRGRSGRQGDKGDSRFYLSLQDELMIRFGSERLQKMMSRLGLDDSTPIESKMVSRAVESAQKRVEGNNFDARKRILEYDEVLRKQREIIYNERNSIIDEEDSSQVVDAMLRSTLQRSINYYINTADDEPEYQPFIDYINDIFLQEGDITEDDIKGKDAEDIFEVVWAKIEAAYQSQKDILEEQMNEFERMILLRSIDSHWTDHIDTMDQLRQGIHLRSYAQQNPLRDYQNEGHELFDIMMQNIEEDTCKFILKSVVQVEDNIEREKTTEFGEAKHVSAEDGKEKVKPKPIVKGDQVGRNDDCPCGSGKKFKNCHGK
Procedure, shortened: (§1)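 S. aureus Mu50 grown in LB at 37 °C; inhibitor added at mid-log phase and cultures sampled at several time points. Supernatants separated by centrifugation, filtered 0.45 μm, and probed by Western blot with antibodies to α-hemolysin, TSST-1 or enterotoxin B.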

Staphylococcus aureus [4] = experiment: Bacteriostatic activity against wild type Staphylococcus aureus 8325-4; assay type: functional
Procedure, shortened: (§2)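 Broth microdilution MIC per CLSI guidance in LB, 37 °C, shaking 250 rpm, 24 hr; run in triplicate in three separate experiments. MIC taken as lowest inhibitor concentration with no growth. Compounds from DMSO stocks; untreated controls carry equal DMSO.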

Staphylococcus aureus [5] = experiment: Bacteriostatic activity against Staphylococcus aureus Mu3 after 24 hrs; assay type: functional; conditions: Mu3, 24 h; procedure, shortened: as §2
[6] = molecular target: T2, Protein translocase subunit SecA 1 (Staphylococcus aureus (strain NCTC 8325), UniProt O06446); experiment: Inhibition of Staphylococcus aureus ATCC 35556 SecA1 liposome dependent proOmpA translocation incubated for 1.5 hrs measured by Western blot analysis
T2 sequence (O06446 whole entry): T1 sequence (whole entry)
Procedure, shortened: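 Per 0.1 ml: 50 mM Tris-HCl pH 7.6, 20 mM NH4Cl, 25 mM KCl, 2 mM Mg(OAc)2, ATP-regenerating system, 1.5 μg SaSecA1, 100 ng SecB, 120 ng proOmpA, 120 μg liposomes, with varying inhibitor; 30 °C, 1.5 hr. Translocated proOmpA scored as proteinase K-protected, quantified by Western blot; n = 3.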

Staphylococcus aureus [7] = experiment: Bacteriostatic activity against Staphylococcus aureus Mu50 after 24 hrs; assay type: functional; conditions: Mu50, 24 h
Procedure, shortened: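 Broth microdilution per CLSI guidelines in LB. Inhibitor added to dilute early-log culture (OD600 ≈ 0.05), 37 °C, 250 rpm, 24 hrs. Run in triplicate in three separate experiments. MIC read as the lowest concentration with no growth.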

[8] = molecular target: T3, Protein translocase subunit SecA 2 (Staphylococcus aureus (strain NCTC 8325), UniProt Q2FUW6); experiment: Inhibition of Staphylococcus aureus ATCC 35556 SecA2 expressed in Escherichia coli BL21-gammaDE3 assessed as reduction in intrinsic ATPase activity incubated for 3 hrs measured by malachite green colorimetric method
T3 sequence (Q2FUW6 whole entry): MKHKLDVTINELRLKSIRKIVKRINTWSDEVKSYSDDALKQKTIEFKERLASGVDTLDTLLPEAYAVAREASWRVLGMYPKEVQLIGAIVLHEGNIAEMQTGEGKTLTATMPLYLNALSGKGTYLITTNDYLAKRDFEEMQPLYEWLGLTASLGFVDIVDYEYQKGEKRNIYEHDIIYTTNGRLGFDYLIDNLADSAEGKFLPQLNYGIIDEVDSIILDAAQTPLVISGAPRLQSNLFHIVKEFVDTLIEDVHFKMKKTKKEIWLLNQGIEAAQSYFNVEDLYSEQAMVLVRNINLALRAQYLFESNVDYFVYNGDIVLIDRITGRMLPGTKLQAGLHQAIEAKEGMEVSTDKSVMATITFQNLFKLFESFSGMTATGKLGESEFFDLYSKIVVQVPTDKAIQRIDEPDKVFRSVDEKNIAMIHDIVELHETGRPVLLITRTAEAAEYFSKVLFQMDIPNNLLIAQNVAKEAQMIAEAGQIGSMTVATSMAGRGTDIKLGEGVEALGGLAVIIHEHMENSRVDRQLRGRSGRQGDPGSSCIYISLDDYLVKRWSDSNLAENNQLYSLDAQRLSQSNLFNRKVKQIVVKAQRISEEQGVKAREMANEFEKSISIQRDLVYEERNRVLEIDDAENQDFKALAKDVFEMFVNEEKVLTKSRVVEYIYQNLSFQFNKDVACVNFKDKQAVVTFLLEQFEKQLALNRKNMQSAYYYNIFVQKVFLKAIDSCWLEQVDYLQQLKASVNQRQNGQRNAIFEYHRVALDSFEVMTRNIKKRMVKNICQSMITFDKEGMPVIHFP

Staphylococcus aureus [9] = experiment: Potency index, ratio of MIC for norfloxacin to MIC for test compound against Methicillin resistant Staphylococcus aureus; assay type: functional
Staphylococcus aureus [10] = experiment: Bactericidal activity against Methicillin sensitive Staphylococcus aureus ATCC 6538 assessed as CFU reduction for 1 hr; assay type: functional, organism-based
Procedure, shortened: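 Log-phase LB cultures (OD600 ≈ 0.5) mixed with a range of inhibitor concentrations, shaken at 1,000 rpm, 37 °C, 1 hr, under normal room light. Cultures serially diluted in LB, plated on LB agar, incubated overnight at 37 °C. CFU counted; bactericidal effect taken as CFU reduction versus untreated control.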

[11] = molecular target: T1, Protein translocase subunit SecA 1 (Staphylococcus aureus (strain NCTC 8325)); experiment: Inhibition of Staphylococcus aureus SecA1 assessed as reduction in secretion of alpha-hemolysin at 10 uM by Western blot analysis; procedure, shortened: as §1
Staphylococcus aureus [12] = experiment: Bacteriostatic activity against Staphylococcus aureus Newman after 24 hrs; assay type: functional; procedure, shortened: as §2
Staphylococcus aureus [13] = experiment: Bacteriostatic activity against MepA deficient Staphylococcus aureus K2908; assay type: functional; procedure, shortened: as §2
Staphylococcus aureus [14] = experiment: Bacteriostatic activity against Staphylococcus aureus K2068 overexpressing MepA; assay type: functional; procedure, shortened: as §2

CCCCCCC1c2ccc(O)cc2Oc2cc(O)ccc21
Ratio (Staphylococcus aureus [1]): 250 | Ratio (Staphylococcus aureus [2]): 7 | inhibition [3]: Active | MIC (Staphylococcus aureus [4]): 4 µg/mL (≈ 13.4 µM) | MIC (Staphylococcus aureus [5]): 4 µg/mL (≈ 13.4 µM) | IC50 [6]: 4 µM | MIC (Staphylococcus aureus [7]): 4 µg/mL (≈ 13.4 µM) | IC50 [8]: 15 µM | Ratio (Staphylococcus aureus [9]): 7 | Activity (Staphylococcus aureus [10]): Dose-dependent effect | inhibition [11]: Active | MIC (Staphylococcus aureus [12]): 4 µg/mL (≈ 13.4 µM) | MIC (Staphylococcus aureus [13]): 4 µg/mL (≈ 13.4 µM) | MIC (Staphylococcus aureus [14]): 4 µg/mL (≈ 13.4 µM)
